In ChEMBL document CHEMBL1255328, “Transcriptional and translational control of the mlr operon, which confers resistance to seven classes of protein synthesis inhibitors” (2008):
≈ marks a conversion by molar mass, not a printed value.

How the values were obtained:
Staphylococcus aureus [1] = assay: Antimicrobial activity against methicillin-resistant Staphylococcus aureus CM05 by broth microdilution method; format: functional
Procedure, shortened: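 Clinical MRSA strain CM05. MICs determined by broth microdilution following accepted recommendations.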

Staphylococcus aureus [2] = assay: Antimicrobial activity against Staphylococcus aureus RN4220 harboring plasmid LI50 by broth microdilution method; format: functional
Procedure, shortened: (§1)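 S. aureus RN4220 carrying the relevant shuttle plasmid, introduced by electroporation and selected on LB agar with 10 µg/ml chloramphenicol. MICs by broth microdilution per accepted recommendations. Disk diffusion: ca. 10^7 cells in 4 ml 0.6% soft agar over 1.5% LB agar with 10 µg/ml chloramphenicol. Paper disks (5 mm) held 20 µg erythromycin or 30 µg florfenicol. Plates incubated overnight at 37°C and photographed.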

Staphylococcus aureus [3] = assay: Antimicrobial activity against cfr-deficient Staphylococcus aureus RN4220 harboring erm(B) gene by broth microdilution method; format: functional; procedure, shortened: as §1
Staphylococcus aureus [4] = assay: Antimicrobial activity against erm(B) and cfr-deficient Staphylococcus aureus RN4220 harboring plasmid LI50 by broth microdilution method
Staphylococcus aureus [5] = assay: Antimicrobial activity against Staphylococcus aureus RN4220 harboring plasmid MS2 by broth microdilution method; format: functional; procedure, shortened: as §1
Staphylococcus aureus [6] = assay: Antimicrobial activity against Staphylococcus aureus RN4220 harboring erm(B) and cfr gene by broth microdilution method
Staphylococcus aureus [7] = assay: Antimicrobial activity against erm(B)-deficient Staphylococcus aureus RN4220 harboring cfr gene by broth microdilution method; format: functional; procedure, shortened: as §1
Staphylococcus aureus [8] = assay: Antimicrobial activity against methicillin-resistant Staphylococcus aureus CM05 assessed as modification of A2503 site in 23S rRNA; format: functional
Staphylococcus aureus [9] = assay: Antimicrobial activity against methicillin-resistant Staphylococcus aureus RN4220 harboring erm(B) and cfr gene assessed as modification of A2058 site in 23S rRNA; format: functional
Staphylococcus aureus [10] = assay: Antimicrobial activity against Staphylococcus aureus RN4220 harboring erm(B) promoter-deficient plasmid MS2 by broth microdilution method
Staphylococcus aureus [11] = assay: Antimicrobial activity against methicillin-resistant Staphylococcus aureus CM05 assessed as modification of A2058 site in 23S rRNA; format: functional
Staphylococcus aureus [12] = assay: Antimicrobial activity against Staphylococcus aureus RN4220 harboring cfr gene with mutagenized second codon CAG; format: functional; procedure, shortened: as §1
Staphylococcus aureus [13] = assay: Antimicrobial activity against Staphylococcus aureus RN4220 harboring cfr gene with mutagenized first codon CAG; format: functional; procedure, shortened: as §1
Staphylococcus aureus [14] = assay: Antimicrobial activity against methicillin-resistant Staphylococcus aureus RN4220 harboring erm(B) and cfr gene assessed as modification of A2503 site in 23S rRNA; format: functional

Row | Compound | MIC (Staphylococcus aureus [1]) [µg/mL] | MIC (Staphylococcus aureus [2]) [µg/mL] | MIC (Staphylococcus aureus [3]) [µg/mL] | MIC (Staphylococcus aureus [4]) [µg/mL] | MIC (Staphylococcus aureus [5]) [µg/mL] | MIC (Staphylococcus aureus [6]) [µg/mL] | MIC (Staphylococcus aureus [7]) [µg/mL] | Activity (Staphylococcus aureus [8]) [%] | Activity (Staphylococcus aureus [9]) [%] | MIC (Staphylococcus aureus [10]) [µg/mL] | Activity (Staphylococcus aureus [11]) [%] | MIC (Staphylococcus aureus [12]) [µg/mL] | MIC (Staphylococcus aureus [13]) [µg/mL] | Activity (Staphylococcus aureus [14]) [%]
1 | O=C(N[C@H](CO)[C@H](O)c1ccc([N+](=O)[O-])cc1)C(Cl)Cl [CHLORAMPHENICOL] | 64 (≈ 198 µM) |  |  |  |  |  |  |  |  |  |  |  |  | 
2 | CCC[C@@H]1C[C@@H](C(=O)N[C@@H]([C@H]2O[C@H](SC)[C@H](O)[C@@H](O)[C@H]2O)[C@H](C)Cl)N(C)C1 [CLINDAMYCIN] | > 1020 | < 1 | > 1020 | < 1 | > 1020 | > 1020 | 1020 (≈ 2410 µM) |  |  |  |  |  |  | 
3 | CC[C@H]1OC(=O)[C@H](C)[C@@H](O[C@H]2C[C@@](C)(OC)[C@@H](O)[C@H](C)O2)[C@H](C)[C@@H](O[C@@H]2O[C@H](C)C[C@H](N(C)C)[C@H]2O)[C@](C)(O)C[C@@H](C)C(=O)[C@H](C)[C@@H](O)[C@]1(C)O [ERYTHROMYCIN] | > 1020 | 0.5 (≈ 0.681 µM) |  | 0.5 (≈ 0.681 µM) | > 1020 | > 1020 |  | 27 | 23 | 0.5 (≈ 0.681 µM) | 35 | > 1020 | > 1020 | 11
4 | CS(=O)(=O)c1ccc([C@@H](O)[C@@H](CF)NC(=O)C(Cl)Cl)cc1 [FLORFENICOL] |  | 4 (≈ 11.2 µM) |  | 4 (≈ 11.2 µM) | 128 (≈ 357 µM) | 128 (≈ 357 µM) |  | 20 | 20 | 4 (≈ 11.2 µM) | 32 | 4 (≈ 11.2 µM) | 128 (≈ 357 µM) | 16
5 | CO[C@@H]1[C@@H](O[C@@H]2O[C@H](C)[C@@H](O[C@H]3C[C@@](C)(O)[C@@H](OC(=O)CC(C)C)[C@H](C)O3)[C@H](N(C)C)[C@H]2O)[C@@H](CC=O)C[C@@H](C)[C@@H](O)/C=C/C=C/C[C@@H](C)OC(=O)C[C@H]1OC(C)=O [JOSAMYCIN] |  |  | > 2000 | 1 (≈ 1.21 µM) |  | > 2000 | 64 (≈ 77.3 µM) |  |  |  |  |  |  | 
6 | CC(=O)NC[C@H]1CN(c2ccc(N3CCOCC3)c(F)c2)C(=O)O1 [LINEZOLID] | 8 (≈ 23.7 µM) |  |  |  |  |  |  |  |  |  |  |  |  | 
7 | C=C[C@]1(C)C[C@@H](OC(=O)CSCCN(CC)CC)[C@]2(C)[C@H](C)CC[C@]3(CCC(=O)[C@H]32)[C@@H](C)[C@@H]1O [TIAMULIN] | 512 (≈ 1040 µM) | 1 (≈ 2.03 µM) |  |  | 128 (≈ 259 µM) |  |  |  |  |  |  |  |  | 
8 | CC[C@H]1OC(=O)C[C@@H](O)[C@H](C)[C@@H](O[C@@H]2O[C@H](C)[C@@H](O[C@H]3C[C@@](C)(O)[C@@H](O)[C@H](C)O3)[C@H](N(C)C)[C@H]2O)[C@@H](CC=O)C[C@@H](C)C(=O)/C=C/C(C)=C/[C@@H]1CO[C@@H]1O[C@H](C)[C@@H](O)[C@@H](OC)[C@H]1OC [TYLOSIN] |  | 2 (≈ 2.18 µM) | 2000 (≈ 2180 µM) | 1 (≈ 1.09 µM) | > 1020 | 6000 (≈ 6550 µM) | 2 (≈ 2.18 µM) |  |  |  |  |  |  | 
9 | SPIRAMYCIN |  |  | > 4000 |  |  |  | 128 |  |  |  |  |  |  | 
